Our source for the CC50, inhibition and Kd values is ChEMBL document CHEMBL4184128, “Design, synthesis and biological evaluation of (E)-3,4-dihydroxystyryl 4-acylaminophenethyl sulfone, sulfoxide derivatives as dual inhibitors of HIV-1 CCR5 and integrase” (Bioorg Med Chem, 2017).

Structures are written as SMILES. pKd: −log10 of the molar value.

Series [1] in a line: Cytotoxicity against human TZM-bl cells assessed as reduction in cell viability after 2 days by CCK-8 assay. It counts as cell-based. A digest of the protocol:
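TZM-bl cells seeded at 1×10^5 cells/mL and exposed to compound at 1000, 200, 40, 8 and 1.6µM, dissolved in DMSO cell freezing medium. Cells kept at 37°C, 5% CO2, in triplicate wells, with a medium-only control. After 2 days, CCK-8 was added for 3–4 h and A450 was read. Survival % = A450 treated/control ×100. CC50 is the concentration giving 50% cytotoxicity.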
(Formazan colour is commonly taken as a measure of viable cells.)

Series [2] addresses C-C chemokine receptor type 5 (Homo sapiens) (UniProt P51681). Briefly: Inhibition of CCR5 in human TZM-bl cells infected with HIV1 Bal R5 assessed as antiviral activity by measuring reduction in viral infection at 50 uM pre-incubated with cells followed by viral infection measured after 3 days by luciferase reporter gene assay. It counts as functional, cell-based. A digest of the protocol:
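TZM-bl cells were plated, and medium was replaced after 12 h with compound at 50μM in duplicate wells. HIV-1 Bal (R5) at 200TCID50 was added with DEAE at 10μg/mL final. Plates were incubated 3 days at 37°C, 5% CO2. Luciferase substrate in lysis buffer reacted 2 min at room temperature, protected from light. Inhibition % was taken as the decrease in signal relative to virus control, as the mean of two wells.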
In general terms: A reporter such as luciferase makes a cellular process visible.

The target of series [3] is Human immunodeficiency virus type 1 integrase (Human immunodeficiency virus 1, UniProt Q7ZJM1). Briefly: Binding affinity to HIV1 integrase by surface plasma resonance method. A digest of the protocol: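 IN protein amine-coupled to a CM5 sensor chip (~10000RU) on a Biacore T200. Runs at 25°C in PBST running buffer, flow 30μL/min. Compounds were injected at graded concentrations (200μM, 100μM, 50μM, 25μM, 12.5μM, etc.). Sensorgrams were solvent-corrected and reference flow cell subtracted. KD came from a 1:1 kinetic binding fit.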
Chain of Human immunodeficiency virus type 1 integrase (Q7ZJM1 whole entry): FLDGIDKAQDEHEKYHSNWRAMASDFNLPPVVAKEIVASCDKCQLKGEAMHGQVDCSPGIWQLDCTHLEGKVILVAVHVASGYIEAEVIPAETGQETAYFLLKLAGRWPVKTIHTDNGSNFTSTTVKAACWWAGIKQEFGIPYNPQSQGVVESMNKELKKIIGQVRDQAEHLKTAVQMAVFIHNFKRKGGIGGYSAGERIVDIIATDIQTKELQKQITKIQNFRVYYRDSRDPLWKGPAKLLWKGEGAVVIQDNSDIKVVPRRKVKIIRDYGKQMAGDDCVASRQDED

Chain of C-C chemokine receptor type 5 (Homo sapiens) (P51681 whole entry, looked up): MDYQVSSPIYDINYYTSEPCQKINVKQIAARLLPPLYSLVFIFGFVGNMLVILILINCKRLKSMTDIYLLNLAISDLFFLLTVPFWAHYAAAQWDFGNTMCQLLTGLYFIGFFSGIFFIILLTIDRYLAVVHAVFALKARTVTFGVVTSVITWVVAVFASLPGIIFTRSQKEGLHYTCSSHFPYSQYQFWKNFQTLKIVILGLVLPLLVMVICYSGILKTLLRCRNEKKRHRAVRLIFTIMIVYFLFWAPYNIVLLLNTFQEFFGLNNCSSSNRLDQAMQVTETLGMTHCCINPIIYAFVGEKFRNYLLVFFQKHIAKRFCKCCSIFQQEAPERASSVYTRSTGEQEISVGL

`O=C(Nc1ccc(CCS(=O)(=O)/C=C/c2ccc(O)c(O)c2)cc1)C12CC3CC(CC(C3)C1)C2`: the cytotoxic concentration (CC50) at 48 h in series [1] stood at 786 µM. Also, in series [2], the inhibition came to 21.6%.

Regarding `CC(=O)Oc1ccc(/C=C/S(=O)(=O)CCc2ccc(NC(=O)c3cc(F)cc(F)c3)cc2)cc1OC(C)=O`, the CC50 at 48 h in series [1] came to 225 µM. The inhibition in series [2] is below 20%.

Consider `O=C(Nc1ccc(CCS(=O)(=O)/C=C/c2ccc(O)c(O)c2)cc1)c1cc(F)cc(F)c1`, for which the CC50 at 48 h in series [1] is 414 µM. The inhibition in series [2] amounted to 33%.

Take `O=C(Nc1ccc(CC[S+]([O-])/C=C/c2ccc(O)c(O)c2)cc1)C1CCCCC1` (centres undefined): the inhibition in series [2] was 52.7%.

Consider `COc1ccc(C(=O)Nc2ccc(CCS(=O)(=O)/C=C/c3ccc(OC(C)=O)c(OC(C)=O)c3)cc2)cc1`, for which the cytotoxic concentration (CC50) at 48 h in series [1] came to 858 µM. Besides, the inhibition in series [2] is below 20%.

Turning to `CC(=O)Oc1ccc(/C=C/S(=O)(=O)CCc2ccc(NC(=O)C34CC5CC(CC(C5)C3)C4)cc2)cc1OC(C)=O`, the 50% cytotoxic concentration (CC50) at 48 h in series [1] was found to be 182 µM. The inhibition in series [2] was 23.7%.

For the compound `CC(=O)Oc1ccc(/C=C/S(=O)(=O)CCc2ccc(NC(=O)c3ccc(F)cc3)cc2)cc1OC(C)=O`, in series [1], the 50% cytotoxic concentration (CC50) at 48 h came to 162 µM. The inhibition in series [2] stood at 26.2%.

For `O=C(Nc1ccc(CC[S+]([O-])/C=C/c2ccc(O)c(O)c2)cc1)c1ccccc1` (centres undefined), the CC50 at 48 h in series [1] is 157 µM. Also, the inhibition in series [2] is 68.4%. The compound further had a negative-log Kd (pKd) in series [3] of 3.85.

With `O=C(Nc1ccc(CCS(=O)(=O)/C=C/c2ccc(O)c(O)c2)cc1)C1CCCCC1`, the CC50 at 48 h in series [1] came out at 638 µM. The inhibition in series [2] came out at 45.9%. Moreover, in series [3], the pKd was 3.94.

As for `O=C(Nc1ccc(CC[S+]([O-])/C=C/c2ccc(O)c(O)c2)cc1)C12CC3CC(CC(C3)C1)C2` (centres undefined), in series [2], the inhibition was determined as 64.7%.

Regarding `CC(=O)Oc1ccc(/C=C/S(=O)(=O)CCc2ccc(NC(=O)c3ccc(C)cc3)cc2)cc1OC(C)=O`, the CC50 at 48 h in series [1] is 177 µM. Further, the inhibition in series [2] is below 20%.

As for `COc1ccc(C(=O)Nc2ccc(CCS(=O)(=O)/C=C/c3ccc(O)c(O)c3)cc2)cc1`, in series [1], the 50% cytotoxic concentration (CC50) at 48 h was above 1000 µM. Besides, the inhibition in series [2] was below 20%.

In the case of `CC(=O)Oc1ccc(/C=C/S(=O)(=O)CCc2ccc(NC(=O)C3CCCCC3)cc2)cc1OC(C)=O`, the CC50 at 48 h in series [1] turned out to be 169 µM. Besides, the inhibition in series [2] was below 20%.

For `O=C(Nc1ccc(CC[S+]([O-])/C=C/c2ccc(O)c(O)c2)cc1)c1ccc(F)cc1` (centres undefined), the CC50 at 48 h in series [1] was 127 µM. In series [2], the inhibition worked out at 64.6%.

In the case of `Cc1nnc(C(C)C)n1[C@@H]1C[C@H]2CC[C@@H](C1)N2CC[C@H](NC(=O)C1CCC(F)(F)CC1)c1ccccc1` [MARAVIROC], the CC50 at 48 h in series [1] was above 1000 µM.

Turning to `O=C(Nc1ccc(CCS(=O)(=O)/C=C/c2ccc(O)c(O)c2)cc1)c1ccc([N+](=O)[O-])cc1`, the CC50 at 48 h in series [1] worked out at 483 µM. Moreover, the inhibition in series [2] was determined as 23.4%.

Take `O=C(Nc1ccc(CCS(=O)(=O)/C=C/c2ccc(O)c(O)c2)cc1)c1ccc(F)cc1`: the CC50 at 48 h in series [1] was above 1000 µM. Moreover, the inhibition in series [2] is below 20%.

In the case of `Cc1ccc(C(=O)Nc2ccc(CCS(=O)(=O)/C=C/c3ccc(O)c(O)c3)cc2)cc1`, the half-maximal cytotoxic concentration (CC50) at 48 h in series [1] came out at 168 µM. Besides, in series [2], the inhibition was below 20%.

`O=C(Nc1ccc(CC[S+]([O-])/C=C/c2ccc(O)c(O)c2)cc1)c1cc(F)cc(F)c1` (centres undefined): in series [2], the inhibition was determined as 41.8%.

`COc1ccc(C(=O)Nc2ccc(CC[S+]([O-])/C=C/c3ccc(O)c(O)c3)cc2)cc1` (centres undefined): the inhibition in series [2] amounted to 34.1%.

Turning to `CC(=O)Oc1ccc(/C=C/S(=O)(=O)CCc2ccc(NC(=O)c3ccccc3)cc2)cc1OC(C)=O`, the CC50 at 48 h in series [1] worked out at 108 µM. In series [2], the inhibition is below 20%. In series [3], this compound showed a pKd of 3.68.

On to `O=C(Cc1cccs1)Nc1ccc(CCS(=O)(=O)/C=C/c2ccc(O)c(O)c2)cc1`, for which the cytotoxic concentration (CC50) at 48 h in series [1] was determined as 569 µM. The inhibition in series [2] was below 20%.

In the case of `CC(=O)Oc1ccc(/C=C/S(=O)(=O)CCc2ccc(NC(=O)c3ccc([N+](=O)[O-])cc3)cc2)cc1OC(C)=O`, in series [1], the CC50 at 48 h is 160 µM. Further, the inhibition in series [2] was determined as 52.2%.

Turning to `CC(=O)Oc1ccc(/C=C/S(=O)(=O)CCc2ccc(NC(=O)Cc3cccs3)cc2)cc1OC(C)=O`, the half-maximal cytotoxic concentration (CC50) at 48 h in series [1] is 161 µM. Moreover, the inhibition in series [2] turned out to be 23%.

For `O=C(Nc1ccc(CCS(=O)(=O)/C=C/c2ccc(O)c(O)c2)cc1)c1ccccc1`, the CC50 at 48 h in series [1] amounted to 238 µM. Also, the inhibition in series [2] was below 20%. Further, the pKd in series [3] was 3.80.

By CC50 is commonly meant the concentration giving 50% cytotoxicity. The inhibition is the change of the read-out against control, counted positive when it falls. The term pKd denotes the Kd on a negative log10 scale, so that one unit is a factor of ten. A high value points to a low Kd.
